Marks after values point to notes of the source that are not given here.
Assays:
[1] = Third in vitro rumen fluid trial; conditions: for 3‐NOP concentration remaining after 16 h: 39°C
[2] = system: human lymphoblastoid TK6 cells; assay: In vitro micronucleus assay; conditions: with and without S9, up to 1,220 μg/mL
[3] = system: Holstein Friesian dairy cows; assay: Three long‐term studies on enteric methane output; type: in vivo
[4] = Overall NOAEL and health‐based guidance value
[5] = Third in vitro rumen fluid trial; conditions: 39°C
[6] = system: Chinese hamster V79 cells; assay: In vitro micronucleus assay; type: cell-based
Outline: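 OECD TG 487 study, non-GLP, in Chinese hamster V79 cells. Concentrations were set from a dose-range finding test. Without S9-mix, cells had continuous 24 h treatment up to 1,243 μg/mL. With S9-mix, cells had short 4 h treatment plus 20 h recovery up to 310 μg/mL. Micronuclei were scored against the historical vehicle control range.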

[7] = Incubation of 14C‐3‐NOP in liver fractions; type: in vitro ADME, humans; conditions: human, liver S9 and liver cytosol
Outline: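 14C-labelled test compound was incubated with or without NAD+ in liver S9, cytosol and microsomes from Sprague–Dawley rat, Wistar Han rat, Beagle dog and human. Aliquots were taken at several time points and the proteins precipitated. Supernatants were analysed by liquid scintillation counting and radio-HPLC, and half-life was derived from the time course.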

[8] = system: Holstein Friesian dairy cows; assay: Tolerance study in dairy cows; type: in vivo; conditions: for Dry matter intake: 56 days
Acute inhalation test = type: in vivo, Wistar rats; conditions: Wistar, rat, in vivo, inhaled
Wistar rats = assay: Acute inhalation test; type: in vivo
[9] = system: L5178Y TK +/− mouse lymphoma; assay: L5178Y TK+/− mouse lymphoma assay; type: cell-based; conditions: up to 1,211 μg/mL, presence and absence of S9‐mix
[10] = study 1 WUR, 54 mg 3‐NOP/kg TMR DM intake
[11] = study 2 UK, 57 mg 3‐NOP/kg TMR DM intake
[12] = study 3 PSU, 61 mg 3‐NOP/kg TMR DM intake
[13] = 90.2 mg 3‐NOP/kg feed DM (× 0.8)
[14] = 106.8 mg 3‐NOP/kg feed DM (× 1)
[15] = 220.4 mg 3‐NOP/kg feed DM (× 2)

Compound: O=[N+]([O-])OCCCO [3‐NOP, propan‐1,3‐diol‐mononitrate]
- 3‐NOP concentration remaining after 16 h ([1]; 1 mg/L, anaerobic, n = 6): 0.9%
- 3‐NOP concentration remaining after 16 h ([1]; aerobic control, n = 2): 39.4%
- Radioactivity in the non‐dissolved fractions ([1]; sheep, goat and cow rumen fluids, 1 mg/L, 16 h at 39°C, anaerobic): ≤ 5.5%
- Micronuclei, overall result [2]: weak increase in micronuclei
- Final BW [3, 10]: 668 kg
- Milk fat [3, 10]: 43.4 g/kg
- Milk protein [3, 10]: 36.3 ^* g/kg
- TMR DM intake [3, 10]: 18.4 kg/day
- kg EC milk/day [3, 10]: 25.7 kg EC milk/day
- kg EC milk/kg DMI [3, 10]: 1.36 ^* kg EC milk/kg DMI
- kg milk/day [3, 10]: 24.5 kg milk/day
- g CH4/kg EC milk ([3]; study 1 WUR, 54 mg 3‐NOP/kg TMR DM intake (control 17.1)): 12.9 ^* (18.7) g CH4/kg EC milk
- g CH4/kg DM intake ([3]; study 1 WUR, 54 mg 3‐NOP/kg TMR DM intake (control 22.4)): 17.7 ^* (25.5) g CH4/kg DM intake
- g CH4/day ([3]; study 1 WUR, 54 mg 3‐NOP/kg TMR DM intake, average over 15 weeks (control 423)): 332 ^* (480) g CH4/day
- Final BW [3, 11]: 721 kg
- Milk fat [3, 11]: 39.9 ^* g/kg
- Milk protein [3, 11]: 33.4 g/kg
- TMR DM intake [3, 11]: 22.9 kg/day
- kg EC milk/day [3, 11]: 35.0 ^* kg EC milk/day
- kg EC milk/kg DMI [3, 11]: 1.53 kg EC milk/kg DMI
- kg milk/day [3, 11]: 36.0 kg milk/day
- g H2/day ([3]; study 2 UK, 57 mg 3‐NOP/kg TMR DM intake (control 2.6)): 10.6 ^* (2.4) g H2/day
- g CH4/kg EC milk ([3]; study 2 UK, 57 mg 3‐NOP/kg TMR DM intake (control 12.3)): 8.4 ^* (10.1) g CH4/kg EC milk
- g CH4/kg DM intake ([3]; study 2 UK, 57 mg 3‐NOP/kg TMR DM intake (control 20.3)): 13.5 ^* (16.7) g CH4/kg DM intake
- g CH4/day ([3]; study 2 UK, 57 mg 3‐NOP/kg TMR DM intake (control 449)): 292 ^* (400) g CH4/day
- Final BW [3, 12]: 648 kg
- Milk fat [3, 12]: 40.2 ^* g/kg
- Milk protein [3, 12]: 31.5 g/kg
- TMR DM intake [3, 12]: 25.7 kg/day
- kg EC milk/day [3, 12]: 37.5 kg EC milk/day
- kg EC milk/kg DMI [3, 12]: 1.47 kg EC milk/kg DMI
- kg milk/day [3, 12]: 38.2 kg milk/day
- g H2/day ([3]; study 3 PSU, 61 mg 3‐NOP/kg TMR DM intake (control 0.5)): 2.6 ^* (0.4) g H2/day
- g CH4/kg EC milk ([3]; study 3 PSU, 61 mg 3‐NOP/kg TMR DM intake (control 11.2)): 8.2 ^* (9.7) g CH4/kg EC milk
- g CH4/kg DM intake ([3]; study 3 PSU, 61 mg 3‐NOP/kg TMR DM intake (control 16.7)): 12.1 ^* (14.9) g CH4/kg DM intake
- g CH4/day ([3]; study 3 PSU, 61 mg 3‐NOP/kg TMR DM intake (control 410)): 308 ^* (403) g CH4/day
- Health‐based guidance value (acceptable daily intake, ADI) ([4]; NOAEL 100 mg/kg bw per day, uncertainty factor of 100): 1 mg 3‐NOP/kg bw per day
- Overall NOAEL ([4]; subchronic toxicity studies in rats, mice and dogs): 100 mg/kg bw per day
- Skin sensitisation potential (Skin sensitisation study): did not show any skin sensitisation potential
- 3‐NOP concentration remaining after 16 h ([5]; 1 mg/L, anaerobic, n = 6): 0.7%
- 3‐NOP concentration remaining after 16 h ([5]; aerobic control, n = 2): 27.9%
- Eye irritation potential (Eye irritation study): eye irritant
- Micronucleus frequency ([6]; absence of metabolic activation, up to 1,243 μg/mL, 24 h): no increase in micronucleus frequency
- Micronucleus frequency ([6]; presence of metabolic activation, up to 310 μg/mL, 4 + 20 h): statistically significant increase in micronuclei
- half-life [7]: ~42 min
- ALT [8, 13]: 27* U/L
- Albumin [8, 13]: 36 g/L
- Amylase [8, 13]: 34 U/L
- Body weight [8, 13]: 676 kg
- Body weight change [8, 13]: 43.6 kg
- Fat yield [8, 13]: 0.81 kg/day
- Fibrinogen [8, 13]: 0.88 g/L
- Haematocrit [8, 13]: 28* %
- Haemoglobin d56 [8, 13]: 110 g/L
- LDH d56 [8, 13]: 1249 U/L
- Mean corpuscular haemoglobin [8, 13]: 16.5* pg
- Milk yield [8, 13]: 28.7 kg/day
- Monocytes d5 [8, 13]: 4.8e+08 L⁻¹
- Monocytes d56 [8, 13]: 3.1e+08 L⁻¹
- Ovary absolute size [8, 13]: 31.9 g
- Ovary relative size [8, 13]: 0.048 g per kg final bw
- Protein yield [8, 13]: 0.92 kg/day
- Prothrombin time [8, 13]: 27.3* s
- Red blood cells [8, 13]: 6.52* ×10^12/L
- Water consumption [8, 13]: 95.9 kg/day
- Dry matter intake [8, 13]: 22.9 kg/day
- ALT [8, 14]: 27* U/L
- Albumin [8, 14]: 36 g/L
- Amylase [8, 14]: 34 U/L
- Body weight [8, 14]: 675 kg
- Body weight change [8, 14]: 42.2 kg
- Ca [8, 14]: 2.47* mmol/L
- Energy corrected milk [8, 14]: 22.7 kg/day
- Fat yield [8, 14]: 0.74 kg/day
- Fibrinogen [8, 14]: 0.93 g/L
- Haematocrit [8, 14]: 28* %
- Haemoglobin d56 [8, 14]: 109 g/L
- LDH d56 [8, 14]: 1245 U/L
- Milk yield [8, 14]: 27.5 kg/day
- Monocytes d5 [8, 14]: 4.6e+08 L⁻¹
- Ovary absolute size [8, 14]: 29.7 g
- Ovary relative size [8, 14]: 0.040 g per kg final bw
- Protein yield [8, 14]: 0.88 kg/day
- Red blood cells [8, 14]: 6.39* ×10^12/L
- Total cholesterol [8, 14]: 4.18* mmol/L
- Triglycerides [8, 14]: 0.130 mmol/L
- Water consumption [8, 14]: 94.6 kg/day
- Dry matter intake [8, 14]: 22.8 kg/day
- ALT [8, 15]: 24* U/L
- Albumin [8, 15]: 35* g/L
- Amylase [8, 15]: 31* U/L
- Body weight [8, 15]: 670 kg
- Body weight change [8, 15]: 36.6 kg
- Ca [8, 15]: 2.40 mmol/L
- Energy corrected milk [8, 15]: 24.7* kg/day
- Fat yield [8, 15]: 0.89* kg/day
- Fibrinogen [8, 15]: 1.00* g/L
- Haematocrit [8, 15]: 27* %
- Haemoglobin d56 [8, 15]: 103* g/L
- LDH d56 [8, 15]: 1034* U/L
- Mean corpuscular haemoglobin [8, 15]: 16 pg
- Milk yield [8, 15]: 27.5 kg/day
- Monocytes d5 [8, 15]: 0.43* ×10^9/L
- Ovary absolute size [8, 15]: 25.8* g
- Protein yield [8, 15]: 0.91 kg/day
- Prothrombin time [8, 15]: 27.0* s
- Red blood cells [8, 15]: 6.42* ×10^12/L
- Total cholesterol [8, 15]: 4.18* mmol/L
- Triglycerides [8, 15]: 0.124* mmol/L
- Water consumption [8, 15]: 87.0* kg/day
- Dry matter intake [8, 15]: 21.8* kg/day
- Number of cows with signs of liver chronic inflammation (out of 8) ([8]; 0.8× group (control 2)): 0
- Number of cows with signs of liver chronic inflammation (out of 8) ([8]; 1× group (control 2)): 3
- DM intake less than in the control group ([8]; 2× group): 4%
- Energy corrected milk yield increase compared with the control ([8]; 2× group): 7%
- Number of cows with signs of liver chronic inflammation (out of 8) ([8]; 2× group (control 2)): 5
- LC50 at 4 h (Acute inhalation test): > 5 µg/mL
- Mortality (Wistar rats; 1 and 5 mg/L): No mortality occurred
- Acute inhalation toxicity class according to the GHS (Wistar rats; rat, in vivo): class 5
- No observed adverse effect concentration (NOAEC) (Wistar rats; rat, in vivo): exceed 5 mg/L
- Mutation frequencies (MF) [9]: No biologically significant increases in MF
